In ChEMBL document CHEMBL1629548, “In vitro activities of tigecycline against clinical isolates of Aeromonas, Vibrio, and Salmonella species in Taiwan” (2008) one finds Activity data, which are given here for two compounds.

SMILES strings stand for the structures.

Format in all cases: functional
One assay relates to Aeromonas hydrophila. The experiment in a line: Antimicrobial activity against Aeromonas hydrophila assessed as susceptibility level by disk diffusion method. Put shortly:
(§1)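 Cefotaxime and ciprofloxacin susceptibility taken from routine clinical laboratory reports; disk diffusion per CLSI guidelines.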

For another assay, the system named is Aeromonas caviae. The experiment in a line: Antimicrobial activity against Aeromonas caviae assessed as susceptibility level by disk diffusion method. Put shortly:
as §1
In general terms: A growth-free zone around the sample is the usual read-out of agar diffusion tests.

For a further assay, the system named is Aeromonas sobria. Briefly: Antimicrobial activity against Aeromonas sobria assessed as susceptibility level by disk diffusion method. Put shortly:
as §1

Assay [1] deals with Salmonella. The experiment in a line: Antimicrobial activity against Salmonella serogroup O8 assessed as susceptibility level by disk diffusion method. Put shortly:
as §1

The subject of assay [2] is Salmonella. Briefly: Antimicrobial activity against Salmonella serogroup O9 assessed as susceptibility level by disk diffusion method. Put shortly:
as §1

The test system of a further assay is Salmonella enterica. The experiment in a line: Antimicrobial activity against Salmonella serotype Choleraesuis assessed as susceptibility level by disk diffusion method. Put shortly:
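Cefotaxime and ciprofloxacin susceptibility was taken from routine laboratory reports. These were generated by disk diffusion according to CLSI guidelines.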

Assay [3] concerns Salmonella. Briefly: Antimicrobial activity against Salmonella serogroup O7 assessed as susceptibility level by disk diffusion method. Put shortly:
as §1

Consider `CO/N=C(\C(=O)N[C@@H]1C(=O)N2C(C(=O)O)=C(COC(C)=O)CS[C@H]12)c1csc(N)n1` [CEFOTAXIME], for which the Activity with Aeromonas hydrophila amounted to 79%; in the assay on Aeromonas caviae it was 73%; with Aeromonas sobria, 95%.

Consider `O=C(O)c1cn(C2CC2)c2cc(N3CCNCC3)c(F)cc2c1=O` [CIPROFLOXACIN], for which the Activity with Salmonella [1] is 57%; in the assay on Salmonella [2], 96%; with Aeromonas hydrophila, 90%; in the assay on Aeromonas caviae, 86%; in the assay on Aeromonas sobria, 93%; in the assay on Salmonella enterica, 22%. For the same compound, in the assay with Salmonella [3], the Activity amounted to 77%.
